In experiment [1] the target is T1, human PMK (Homo sapiens, UniProt Q15126).
T1 sequence (Q15126 1-192): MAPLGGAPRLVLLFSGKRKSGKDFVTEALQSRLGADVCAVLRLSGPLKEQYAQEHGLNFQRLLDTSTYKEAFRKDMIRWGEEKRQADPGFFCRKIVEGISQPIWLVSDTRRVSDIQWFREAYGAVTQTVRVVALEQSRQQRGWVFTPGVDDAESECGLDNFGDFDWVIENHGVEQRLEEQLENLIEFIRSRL
The following applies: read-out: affinity of natural substrates; cited from earlier work.

In experiment [2] the target is T1, human PMK. The experiment in a line: Fluorescence titration. It counts as binding. The method, boiled down:
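N-terminally His6-tagged human PMK was expressed in E. coli BL21(DE3) Rosetta and purified on Ni-Sepharose. Titration used 5 µM PMK in 20 mM potassium phosphate, 5 mM DTT, 100 mM KCl, 10% glycerol, pH 6.5, at 25 °C. Excitation was 295 nm, with emission recorded over 300–400 nm. The bound-minus-free intensity difference was fitted against ligand concentration to a one-site specific binding equation.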

Where two headings read alike, the source gives them in different places.

For the compound `Nc1ncnc2c1ncn2[C@@H]1O[C@H](COP(=O)(O)OP(=O)(O)O)[C@@H](O)[C@H]1O` [ADP, adenosine diphosphate], the Kd in experiment [1] is 19.9 ± 9 µM.
As to `Nc1ncnc2c1ncn2[C@@H]1O[C@H](COP(=O)(O)OP(=O)(O)OP(=O)(O)O)[C@@H](O)[C@H]1O` [ATP, adenosine-5'-triphosphate], the Kd in experiment [1] is 29 ± 6 µM.
Compound `O=c1cc(-c2ccc(O)c(O)c2)oc2cc(O)cc(O)c12` [luteolin] registered a Kd in experiment [2] of 61 ± 19.5 µM.

These data come from publication PMC3544975 (Biochemical and biophysical research communications, 2012).
